Only some compounds are listed: those with a hit (about 3.2% of all), similar ones and a draw of the others.
DENV2 CPE: inhibitors of DENV2 cytopathic effect, primary screen, cell-based, plate reader, single concentration; DENV2-infected cells, cytopathic effect rescue; CPE inhibition, % at 9.99 µM; hit rate 1.7% among 350,000; AID 651640, 2012; in the data active = CPE inhibition above about 20%, passing the limit was not always enough; inconclusive = no clear call, values can overlap the other calls; tested in BHK-21 cells
AF4-AF9 inh: inhibitors of AF4 peptide binding to AF9, primary screen, biochemical, AlphaScreen, biotin-AF4 peptide, FLAG-AF9, single point; Protein AF-9 (Homo sapiens), P42568; inhibition, % at 10 µM; hit rate 0.47% among 350,000;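 active = every replicate reaching a set inhibition limit, whatever the replicate mean, cut at about 25% in these data; inconclusive = mean inhibition reaches that limit but some replicates miss it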
Target sequence (P42568 whole entry, looked up): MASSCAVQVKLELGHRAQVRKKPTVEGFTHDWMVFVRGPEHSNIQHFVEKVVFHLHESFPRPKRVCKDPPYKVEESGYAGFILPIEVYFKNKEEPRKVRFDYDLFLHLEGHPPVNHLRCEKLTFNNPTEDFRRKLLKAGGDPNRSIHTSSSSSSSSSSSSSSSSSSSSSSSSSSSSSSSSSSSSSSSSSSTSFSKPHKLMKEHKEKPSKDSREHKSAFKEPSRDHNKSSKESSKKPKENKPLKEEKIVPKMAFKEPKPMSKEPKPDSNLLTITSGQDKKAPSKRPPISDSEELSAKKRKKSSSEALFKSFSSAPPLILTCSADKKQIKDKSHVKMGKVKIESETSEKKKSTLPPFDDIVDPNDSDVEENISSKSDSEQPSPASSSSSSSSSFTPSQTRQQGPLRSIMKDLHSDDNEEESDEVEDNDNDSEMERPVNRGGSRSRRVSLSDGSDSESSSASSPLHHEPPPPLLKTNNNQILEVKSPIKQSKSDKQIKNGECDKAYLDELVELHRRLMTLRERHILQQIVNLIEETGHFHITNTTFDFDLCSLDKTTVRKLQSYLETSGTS
S100A4 MyoIIA: inhibitors of S100A4-myosin IIA peptide binding, primary screen, biochemical, fluorescence polarization, TAMRA-MyoIIA peptide; inhibition, % at 10.7 µM; hit rate 0.14% among 360,000; AID 652163, 2013;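 active = mean inhibition of at least 70% across replicates, with every replicate also reaching that level; inconclusive = mean inhibition reaches 70% but some replicates fall short; inactive = mean inhibition below 70%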
Target sequence (P26447 whole entry, looked up): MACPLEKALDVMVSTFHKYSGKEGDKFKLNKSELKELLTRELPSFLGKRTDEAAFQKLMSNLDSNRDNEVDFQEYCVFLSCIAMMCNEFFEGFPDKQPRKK
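System – human S100A4 monomer protein, biochemical binding assay · Buffer or medium – Calcium-containing HEPES buffer, pH 7.2 · Timing – 5 min between mix addition and reading · Also added – TAMRA-labelled myosin IIA heavy-chain peptide probe, 5 nM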
rRNA inh HTS: reduced GFP signal of wild-type E. coli, primary screen, bacterial rRNA inhibitor project, GFP/RFP fluorescence, OD600, single point. E. coli WT GFP vs humanized-ribosome RFP mutants, 24 h; stronger effect = lower value; DMSO median 0, no signal -100. GFP signal change (wild-type ribosome), % (concentration not given with the values). hit rate 1.6% among 350,000. AID 720706, 2013;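 active = significant combined selectivity score with lowered wild-type GFP, culture density cut under 30%, mutant RFP and density less affected; inactive = any of these conditions unmet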
PfHsp90 yeast 2: growth inhibition of PfHsp90-expressing yeast, primary screen, antimalarial PfHsp90 inhibitor project, S. cerevisiae, BacTiter-Glo luminescence, single point, set 2; inhibition, % at 9.4 µM; BacTiter-Glo ATP, 48 h; yeast lacking PDR1 and PDR3 efflux regulators; hit rate 0.32% among 310,000;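 active = every replicate shows inhibition above about 80%, whatever the replicate mean, limit read from the data; inconclusive = mean inhibition reaches the set limit but some replicate falls short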
Cneo AK release: Cryptococcus neoformans cell lysis inducers, primary screen, AK release luminescence, single concentration; C. neoformans lysis, adenylate kinase release luminescence, 4 h; normalised: neutral wells 0, clomiphene wells 100; lysis activity, % at 15 µM; hit rate 0.2% among 360,000; AID 651654, 2012;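 active = mean lysis activity across replicates of at least 80%, whatever share of replicates individually reach that level; inactive = mean lysis activity below 80%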
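Material – Cryptococcus neoformans yeast cells · Quantity – 5 × 10^6 yeast cells/mL · Buffer or medium – YPD medium · Compound – single dose · Timing – 4 h static compound exposure, 37 °C, read 1 h post-reagent · Signal – adenylate kinase release luminescence · Read-out basis – lysis from increased AK signal · Benchmarks – Clomiphene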
Large screens that a line does not name were inactive; ! = a repeat was not active.

Cc1ccc(/C=C/C(=O)c2ccccc(=O)c2O)c(C)c1	PfHsp90 yeast 2 106
Cc1cccc(N2CCN(Cc3ccc(Br)o3)CC2)c1C	none
C[C@H]1CN([C@@H](C)CO)C(=O)c2cccc(N(C)C)c2O[C@@H]1CN(C)C(=O)Nc1cccc2ccccc12	Cneo AK release 84 (no result: PfHsp90 yeast 2)
Cc1noc(C)c1NC(=O)Nc1ccc2c(c1)C(=O)N([C@@H](C)CO)C[C@H](C)[C@@H](CN(C)Cc1ccc(Cl)c(Cl)c1)OCCCC[C@H](C)O2	DENV2 CPE 27 (no result: PfHsp90 yeast 2)
O=C(Cc1cccnc1)N[C@@H]1CC[C@@H](CCn2cc(Cc3ccccc3)nn2)O[C@H]1CO	none (no result: PfHsp90 yeast 2)
c1cc(Nc2cccc3nccnc23)c2nccnc2c1	AF4-AF9 inh 26
CCN(CC)c1ccc(/C=N/N2CCN(Cc3ccccc3)CC2)cc1	AF4-AF9 inh 37 (no result: Cneo AK release)
CC(C)NC(=O)N(C)C[C@H]1Oc2ccc(NC(=O)CCC(F)(F)F)cc2C(=O)N([C@H](C)CO)C[C@@H]1C	none
Nc1ccc(N=Nc2ccccc2)c(N)n1	AF4-AF9 inh 34, rRNA inh HTS -24
CC(=O)Nc1ccc(S(=O)(=O)N=S(C)C)cc1	none (no result: DENV2 CPE, AF4-AF9 inh, S100A4 MyoIIA, rRNA inh HTS)
COc1ccc(/C=N/N2CCN(c3ccccc3OC)CC2)cc1OC	none (no result: DENV2 CPE, AF4-AF9 inh, S100A4 MyoIIA, rRNA inh HTS)
C#CCOCCOCCOCCNc1nc(N2CCN(C(=O)[C@H](CCCN=C(N)N)n3cc(C(N)[C@@H](C)CC)nn3)CC2)nc(N2CCN(C(=O)[C@H](CCC(=O)O)n3cc([C@@H](N)CCCCN)nn3)CC2)n1 (some centres not stated)	none
COc1cccc(CNC(=O)C[C@H]2CC[C@H](NC(C)=O)[C@H](CO)O2)c1	DENV2 CPE inconclusive (no result: PfHsp90 yeast 2)
C[C@@H]1CN([C@H](C)CO)C(=O)c2cc(NC(=O)CCN3CCOCC3)ccc2O[C@@H]1CN(C)Cc1ccc(C(=O)Nc2ccccc2N)cc1	none (no result: PfHsp90 yeast 2)
C[C@H]1CN([C@@H](C)CO)C(=O)Cc2cc(NC(=O)Nc3ccc(F)cc3)ccc2O[C@H]1CN(C)C(=O)Nc1cccc2ccccc12	none (no result: PfHsp90 yeast 2)
O=C(c1ccccc1)N1CC(=O)N2[C@H](CO)[C@@H](c3ccc(C#CC4CC4)cc3)[C@H]2C1	none (no result: PfHsp90 yeast 2, Cneo AK release)
O=C1C=C(c2cccs2)C[C@H](c2ccccc2)[C@H]1n1nnc([N+](=O)[O-])n1	PfHsp90 yeast 2 92 (no result: DENV2 CPE, AF4-AF9 inh, S100A4 MyoIIA, rRNA inh HTS, Cneo AK release)
C[C@H](CO)N1C[C@H](C)[C@H](CN(C)C(=O)Oc2ccccc2)OCc2cn(nn2)CCCC1=O	none (no result: DENV2 CPE, AF4-AF9 inh, S100A4 MyoIIA, PfHsp90 yeast 2, Cneo AK release)
CO[C@@H]1CN(C)C(=O)c2ccc(NC(=O)C3CCCC3)cc2OC[C@H](C)N(C(=O)CC2CC2)C[C@H]1C	none (no result: PfHsp90 yeast 2)
COc1ccc(N(CC(=O)N2CCC(Cc3ccccc3)CC2)S(C)(=O)=O)cc1	rRNA inh HTS -21 (no result: Cneo AK release)
CCCc1cc(CNC(=O)C2CCC(=O)N(CCc3cccc(F)c3)C2)on1 (configuration not stated)	DENV2 CPE 55
Cc1ccc(NC(=O)c2cc(C(=O)Nc3ccc(C)cc3)n(C)n2)cc1	DENV2 CPE 42 (no result: Cneo AK release)
O=C(Nc1cc(F)ccc1F)N1CCCCN2[C@H](C1)[C@H](c1ccc(-c3ccccc3)cc1)[C@@H]2CO	DENV2 CPE 36 (no result: PfHsp90 yeast 2)
CCOC(=O)C1CCCN(C(=O)C(C)(C)Oc2ccc(Cl)cc2)C1 (configuration not stated)	rRNA inh HTS -30 (no result: PfHsp90 yeast 2, Cneo AK release)
COc1cccc(NC(=O)N2C[C@@H](O)COC[C@H]3O[C@@H](CC(=O)NC4CCC4)CC[C@@H]32)c1	none (no result: PfHsp90 yeast 2)
Cc1ncc(CO)c(/C=N/NC(=O)c2cc(Br)ccc2O)c1O	AF4-AF9 inh 28 (no result: Cneo AK release)
C[C@H](CO)N1C[C@H](C)[C@H](CN(C)Cc2ccncc2)OCCCC[C@H](C)Oc2ccc(NS(=O)(=O)c3ccccc3)cc2C1=O	DENV2 CPE 73 (no result: PfHsp90 yeast 2)
CC(C)CN(C(=O)c1cccc(S(=O)(=O)N2CCN(Cc3ccccc3)CC2)c1)C1CCS(=O)(=O)C1 (configuration not stated)	AF4-AF9 inh 28
CO[C@@H]1CN(C)C(=O)c2ccc(NC(=O)C3CCC3)cc2OC[C@@H](C)N(C(=O)NC(C)C)C[C@@H]1C	none (no result: PfHsp90 yeast 2)
CO[C@@H]1CN(C)C(=O)c2ccc(NS(=O)(=O)c3ccc(Oc4ccccc4)cc3)cc2OC[C@H](C)NC[C@H]1C	Cneo AK release 99 (no result: PfHsp90 yeast 2)
CCC(=O)N1[C@H](CO)[C@H](c2ccccc2)[C@@H]1CN(CC)C(=O)c1cccc(F)c1	Cneo AK release 99 (no result: PfHsp90 yeast 2)
O=C(Nc1cc(F)ccc1F)N1CCCCN2[C@@H](CO)[C@H](c3ccc(-c4ccccc4)cc3)[C@@H]2C1	none (no result: PfHsp90 yeast 2)
O=C1c2cccc3c2N(CCC3)C(=O)C1(F)c1ccccc1 (configuration not stated)	rRNA inh HTS -17 (no result: PfHsp90 yeast 2)
c1ccc2c(CSc3ncnc4nc[nH]c34)cccc2c1	rRNA inh HTS -31 (no result: Cneo AK release)
O=C(c1ccncc1)N1CCCCN2[C@@H](CO)[C@H](c3ccc(-c4ccccc4)cc3)[C@@H]2C1	none (no result: PfHsp90 yeast 2)
O=C(C1=C[C@H](C2CC2)C[C@H](OCCCCO)O1)N1CCN(Cc2ccc3c(c2)OCO3)CC1	none
O=C(CN1CCN(Cc2ccccc2)CC1)NNC(=O)c1ccccc1	DENV2 CPE 26
CC(C)CC#Cc1ccc([C@H]2[C@H](CO)N3CCCCN(S(=O)(=O)Cc4ccccc4)C[C@@H]23)cc1	none (no result: PfHsp90 yeast 2)
CCCC#Cc1cnc2c(c1)C(=O)N([C@H](C)CO)C[C@H](C)[C@@H](CN(C)C(=O)Cc1ccncc1)O2	none (no result: PfHsp90 yeast 2)
C[C@@H]1CN([C@H](C)CO)S(=O)(=O)c2ccc(-c3cccc(C#N)c3)cc2O[C@H]1CN(C)C(=O)Nc1cc(F)ccc1F	DENV2 CPE 29! (no result: PfHsp90 yeast 2)
C[C@@H]1CN([C@@H](C)CO)C(=O)c2cc(NS(=O)(=O)c3cn(C)cn3)ccc2O[C@@H]1CN(C)C(=O)Nc1cccc2ccccc12	Cneo AK release 90 (no result: AF4-AF9 inh, PfHsp90 yeast 2)
O=C(Nc1ccccc1F)N[C@@H]1CC[C@@H](CCNC(=O)C2CCCC2)O[C@H]1CO	DENV2 CPE 39 (no result: PfHsp90 yeast 2)
C[C@H](CO)N1C[C@H](C)[C@@H](CN(C)C(=O)NC2CCCC2)Oc2ncc(Br)cc2C1=O	none (no result: PfHsp90 yeast 2)
C[C@@H]1CCCCO[C@H](CN(C)C(=O)CCC(F)(F)F)[C@H](C)CN([C@@H](C)CO)C(=O)c2cc(NS(=O)(=O)c3ccccc3)ccc2O1	none (no result: PfHsp90 yeast 2)
CC1CCN(S(=O)(=O)c2ccc(C(=O)Nc3nnc(C4=COCCO4)o3)cc2)CC1	rRNA inh HTS -23
O=C(O)CSc1cc(NS(=O)(=O)c2cccc([N+](=O)[O-])c2)c2ccccc2c1O	rRNA inh HTS -34 (no result: AF4-AF9 inh)
CN1CCN(/N=C/c2ccc(OCc3ccccc3)cc2)CC1	DENV2 CPE 23
C[C@@H]1CCCCO[C@@H](CN(C)C(=O)Nc2ccccc2)[C@H](C)CN([C@@H](C)CO)C(=O)c2cc(NS(C)(=O)=O)ccc2O1	DENV2 CPE 43 (no result: PfHsp90 yeast 2)
CCCNC(=O)C[C@@H]1CC[C@H]2[C@@H](COC[C@@H](O)CN2Cc2cccc(F)c2)O1	none (no result: PfHsp90 yeast 2)
CCCC#Cc1cnc2c(c1)C(=O)N([C@@H](C)CO)C[C@@H](C)[C@H](CN(C)S(=O)(=O)c1cn(C)cn1)O2	none (no result: PfHsp90 yeast 2)
COc1ccc(S(=O)(=O)N(C)C[C@@H]2OCCCC[C@@H](C)Oc3ccc(NC(=O)Nc4ccc(C(F)(F)F)cc4)cc3C(=O)N([C@H](C)CO)C[C@@H]2C)cc1	S100A4 MyoIIA 99 (no result: PfHsp90 yeast 2)

Assay outcomes (PubChem BioAssay)
